Tested on: MS2 coat protein
Experiment: apparent Kd, MS2 coat protein; higher = weaker binding; RNA-MaP array; FMN 200 µM where present
Procedure, shortened: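 Stalled E. coli RNA polymerase produced the designs on Illumina sequencing-chip clusters. SNAP-549-labelled MS2 coat protein was added from 0.7 or 1.5 nM, doubling to 3 µM, without and then with constant ligand, in 100 mM Tris-HCl pH 7.5, 80 mM KCl, 4 mM MgCl2, BSA, DTT, yeast tRNA and Tween-20. The apparent Kd is the median of filtered per-cluster fits of green signal normalised to red-channel RNA signal and control-cluster median Fmax.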

[1] = designed as: OFF switch for flavin mononucleotide, no ligand
[2] = ligand present: flavin mononucleotide, designed as: OFF switch for flavin mononucleotide
[3] = designed as: ON switch for flavin mononucleotide, no ligand
[4] = ligand present: flavin mononucleotide, designed as: ON switch for flavin mononucleotide

Row | Sequence | apparent Kd [1] [nM] | apparent Kd [2] [nM] | apparent Kd [3] [nM] | apparent Kd [4] [nM]
1 | AUACGUGAGAAGGAUAUCACUCGCCAAAGGCGUUGAGAAGGUUUCACAUGAGGAUCACCCAUGUGCUCUUCUAG | 27.7 | 61.5 | – | –
2 | AGCACGAAAGUGCAACGAUGUACGAGAAGGACAUGAGGAUCACCCAUGUCGCUGUAACAGCACAUGUAGGAUAUCGUACAUCGA | 12.9 | 15.2 | – | –
3 | AUCAUGAGAGGAUAUACAUGAGGAUCACCCAUGUUGUUAACACCAUGAGCUCAUUUACGUAGAAGGCUCAUUUG | 28.1 | 51.9 | – | –
4 | UUGUUUUUUGAGGAUAUGCGACGUUUUUUCGUCGUAGAAGGCGAUACAUGAGGAUCACCCAUGUUUAUGGGCAU | 124 | 169 | – | –
5 | UGAUACAUGAGGGUCUCCCAUGACAUGAGGAUCACCCAUGUGCAGGAUAUACGUGUGAUAAUAUAGUAGAAGGGCAGUCUAUGU | 345 | 577 | – | –
6 | GUGUACUGAGGAUAUACAUGAGGAUCACCCAUGUGAAUAAGAUAGAAUAAGAUAAAGUGUAGAAGGCAGAGUGU | 40.8 | 35.4 | – | –
7 | UUGCCUCAGAACAUGAGGAUCACCCAUGUGCUGCGGGCAACGUAGGAUAUGAUGGUUUGAUACCAUCAGAAGGAUGAUGGUACC | – | – | 5.4 | 5.21
8 | CAGACCGGCGUAGGAUAUGUCGACAUGAGGAUCACCCAUGUAAACCUUGUCUGGUCCGGUGUGUGACAGAAGGAUGUCGGCCAU | 14.6 | 27.9 | – | –
9 | GCCUCAUAGUAGAAGGGACUUAGACAGUAAAGCAAAUAGAGGAAUUAACAUGAGGAUCACCCAUGUCAGGAUAUACUAAGAGGC | 11.3 | 12.1 | – | –
10 | UCUACAUAAAUUCAUCAAUACAGAAAGGAUAUGAGAUACAUGAGGAUCACCCAUGUGCAUGGGAAUUAGAAGGUUCAAUUAACU | 98.5 | 67.2 | – | –
11 | UAGGUCGCAGGAUAUGCUGGGUGCAUAUCUUAGUGCAGGAGACAUGAGGAUCACCCAUGUAGAAGGGCGCGCUG | 44.9 | 124 | – | –
12 | GCAGCACAGAUUUACAUGAGGAUCACCCAUGUCUAUUGAGAUGAGGAUAUGCAUCGAAUGAAGUUGCAGAAGGCAUUGUGCUGC | – | – | 7.51 | 6
13 | GGAUCGUAUGUCAGGAUAUACCACUGGAUACAGUGGUAGAAGGGACAUGAGGAUCACCCAUGUGUUAUCGAUCC | 58.9 | 124 | – | –
14 | GCAUUGAUAACAGGAUAUAUGUUUCCUACAUGAGGAUCACCCAUGUAGGUGAUCAGCCGAGAAAAGUAGAAGGGUUAUCAAUGC | – | – | 16.7 | 15.4
15 | GACAUGAGGAUCACCCAUGUCCGGGCCAAGAGAAGAAAUACCAGAAGGACCGGCAGAAAUGUGCGGUAGGAUAUGGGAUUCGUG | – | – | 36.4 | 9.15
16 | UGUCCAUAGCAGAAGGACAUGUAUAACCAUGAAAACAUGAGGAUCACCCAUGUAGGAUAUGCUAUGGACUAAGAGCGAAAGCUC | 8.57 | 68.8 | – | –
17 | CUCAUGUUAGGAUAUGCGCUCAACGUAGUGGUCGAGCUCUAGCAGAAGGAACAUGAGGAUCACCCAUGUUUGCA | 58.1 | 26.8 | – | –
18 | AAUAGCUAAGGAUAUACAUGAGGAUCACCCAUGUAAAACACUACUUGGAACCGCCUCGGUAGAAGGUAGAAAAU | – | 22.3 | – | –
19 | CCAGAUAUGUAAGGAUAUAUAGUGGAAUACACUAUAGAAGGUAUGUGAGAACAUGAGGAUCACCCAUGUCAUUGGAUAUCUGGA | – | – | 37.1 | 39.3

Row | Sequence | apparent Kd [1] [nM] | apparent Kd [2] [nM] | apparent Kd [3] [nM] | apparent Kd [4] [nM]
20 | UCGCGGGAGCAGAAGGGACAGGCCUAUUGUCGUGAGGUCUGCACUUAACAUGAGGAUCACCCAUGUCAGGAUAUGCCCACGCGA | 4.8 | 4.94 | – | –
21 | GGUUGUCAUCGUCAUCCUUUCGGUACAUGAGGAUCACCCAUGUAGGAUAUGCUGCGUUCGAUGUGGCAGAAGGGCGUGUGUGUU | 22.1 | 40.5 | – | –
22 | GGUACUCAAAGAGUACCAAUACGAACAUGAGGAUCACCCAUGUAGGAUAUGCUACUCAAAGAGUAGCAGAAGGACGUGUACCUU | 24.7 | 54 | – | –
23 | UUGCAGUGCGGGUAGGAUAUGUAGGGUGGUACAUGAGGAUCACCCAUGUAUCCACCCUUCGACCGGCAGAAGGGCCUGUCACCGC | – | – | 15.2 | 14.8
24 | GCGGUACAUGAGGAUCACCCAUGUCAGGAUAUCCGCUGUUUGUUAAUAAACAGGCGGUGGAGAAGGGACUUCGC | 34.9 | 36.7 | – | –
25 | CUUUUGUGAGGAUAUCAGUAGUAAAAAAAUAAAUUUACUACUGAGAAGGCACAUGAGGAUCACCCAUGUUCCUC | 42.2 | 296 | – | –
26 | GGGUACGUUUCGUAGCAGUGUCAUCGAGAAGGCCCUGACAUGAGGAUCACCCAUGUUGUUACAUGGGAGGAUAUCGAUGAUCCC | – | – | 53.6 | 8.36
27 | GUACUUGUGCAGAAGGGCAUUGAUUUAGGUUGUUAGGUUGAUCAGAUAUGCAGGAUAUGCUAUACAUGAGGAUCACCCAUGUUC | – | – | 92 | 11.7
28 | UUUUCCAAUCAAGGAUAUGUAUUAAAGAUUUGAAAACAUGAGGAUCACCCAUGUAUAUGGUGGGAACAGAAGGUGAAUAAGUAA | 221 | 231 | – | –
29 | GUUGCUACUGAGGAUAUUAUUCUACCCGACUGAUAAGAAGGCAGUACAUGAGGAUCACCCAUGUGGGUAGCCAG | 16.7 | 22.5 | – | –
30 | GAGUGGUAAAGAGGAUAUGCAUUGUUAUUCACUGCAGAAGGUUUUAACAUGAGGAUCACCCAUGUAGGACUAUUCCUGUGUUUC | – | – | 14.6 | 12.5
31 | CAGCGGUGAGGAUAUACGUAGGUACAGAUCUGUGUGUUCCUACAUGAGGAUCACCCAUGUAGAAGGCAUGGCUG | 43 | 140 | – | –
32 | UGAUCUUUUGUUAGGAUAUGCUGUUUUUUUUUACAGCAGAAGGGACAUGAGGAUCACCCAUGUCUUGUCAUAAA | 11.3 | 18.6 | – | –
33 | UGGUACAUGGGAGGAUAUGGGACAUGAGGAUCACCCAUGUGAAAAUUAAAUAUGCCGAUAGGCAACUAGAAGGCCCAUGUACCU | – | – | 33.1 | 15.4
34 | AGUUAAUAUCGAGGAUAUCCUCUACCACAUGAGGAUCACCCAUGUAUGCAUGGAGAAGGCGAUAUUAACAGCAUGUUACAUGCA | – | – | 157 | 8.62
35 | AAGUAGGUAGGAUAUACAUGGAUAUACAUUCAUGUGGACCUACAUGAGGAUCACCCAUGUAGAAGGACCUAUAA | 40.4 | 58 | – | –
36 | UUAUACGUUGAGGAUAUGCGACUUUUUUUAGUUGUAGAAGGCGAUACAUGAGGAUCACCCAUGUUUAUGGGCAU | 166 | 218 | – | –
37 | GACAUGGUCUAGAAGGCCUAUCUAUUUAAGUACGAUUUAGAACAGCAUAGGAGGAUAUGGCUAACAUGAGGAUCACCCAUGUUC | – | – | 49 | 23.3
38 | CUUCAGUGAGGAUAUGGCAUGCGCUGAUAAGCGCUCUCACGCCAGAAGGCACAUGAGGAUCACCCAUGUAAAAC | 39.1 | 152 | – | –

Row | Sequence | apparent Kd [1] [nM] | apparent Kd [2] [nM] | apparent Kd [3] [nM] | apparent Kd [4] [nM]
39 | UUGCUCAAAUGGGCAGGGACCUCACAUGAGGAUCACCCAUGUCAGGAUAUCCUAGUUUGGACGUAGGAGAAGGGACAGAGUAUC | 227 | 171 | – | –
40 | GCCAUCGCAUGAGGAUAUGCUCGGGUUUCCCGAGCAGAAGGCAUGUCACAAGACAUGAGGAUCACCCAUGUAGUUAAGAUGGCA | – | – | 190 | 9.98
41 | GUGUAGACAGGAUAUGCUUUGAGCGUAUGAGAGUAGGCUCGACAUGAGGAUCACCCAUGUAGAAGGGUCUACAC | 12.4 | 13.2 | – | –
42 | UUACUCAUGUAAGGAUAUGCAGCCGUUUCGGCUGCAGAAGGUACUAUAAUACAUGAGGAUCACCCAUGUCUUUUUAAUUUUUAU | – | – | 88.7 | 40.4
43 | UGGUCAUGAUCAGGAUAUUAACAUGGGCUACAUUAAGAAGGGAUAGUGAGAUACGAACAUGAGGAUCACCCAUGUUGUGUUGUU | – | – | 26.8 | 21.2
44 | GAAUUAAUGAUCCAAUUUUACAACAUGAGGAUCACCCAUGUGCAGGAUAUCGUGUGUUUUAUAUUCGAGAAGGGCAAAUACAUU | 161 | 287 | – | –
45 | AAGUAUAGAGGAUAUAGUAGUUACAACAUGAGGAUCACCCAUGUUCUUCAUAACGUAGUUCUAGAAGGCUGAUAAA | 183 | 271 | – | –
46 | CCGCCCUGGAGAGGAUAUGAUCCGUACUAAAGGUCAGAAGGCUCCGAGUUACAUGAGGAUCACCCAUGUAGGGCGGAAAAUAUG | – | – | 6.3 | 5.25
47 | AACGUGGCUUAGGAUAUUGCUACGCAAAAGUAACAAGAAGGAGGCACAUGAGGAUCACCCAUGUGAUUCGUUGA | 19.8 | 44.9 | – | –
48 | UUUUAACAUGAGGAUCACCCAUGUGAGGAUAUCGAAAUUUAUAUUUAUAUUUAUAUAACGAGAAGGCACAUUUU | 72.4 | 87.6 | – | –
49 | GUGGUCAGACAUGAGGAUCACCCAUGUGGAAUAAAUAACGGACAGGAUAUCGAAUAUAGGAUAUACGAGAAGGGUUGAUUGGUG | – | – | 83.7 | 106
50 | ACCAGGCGAGGAUAUACUUAGAUUUUUUCGUUUAGUCUCGAACAUGAGGAUCACCCAUGUAGAAGGUGCUUCAC | 49.9 | 42.7 | – | –
51 | AAAACGCAAGGAUAUACAUGAGGAUCACCCAUGUAGACAAUAUAAAGGGUCUCACCAUGUAGAAGGUGCUACCC | 21.3 | 16.5 | – | –
52 | GCCUCAGAAUUAAUUGUGAGAGGCAGAAGGCUAUAUCUCGUGUUAAACAUGAGGAUCACCCAUGUAGAGGAUAUGCUAUUACAG | 9.3 | 10.6 | – | –
53 | GCGGAGUGAGGAUAUCCAAUUUAACGUACCAAUUAGGUACGGGAGAAGGCACAUGAGGAUCACCCAUGUACCGC | 72.4 | 53.5 | – | –
54 | GAACGUGACAUGAGGAUCACCCAUGUUGCCUUGGCCAGGUCGUAGGAUAUCCUGUUGAUUAAUUUGGAGAAGGGCGACUGGGAG | – | – | 33.5 | 12.9
55 | ACUAUACGAGGAUAUACUGUCGGGCCUCGGACAUAAAUACGACAUGAGGAUCACCCAUGUAGAAGGCGUUUACU | 31.2 | 54 | – | –
56 | AGGUUGUGAGGAUAUUAGUUUUAUGAUUGGAGGAGUUUGGCUGAGAAGGCACAUGAGGAUCACCCAUGUAGAUC | 61.9 | 124 | – | –
